# LMPTP block – LMPTP phosphatase inhibitors, primary screen, biochemical, fluorescence intensity, uHTS. actives 0.22% (n = 360,000). recombinant LMPTP-A, OMFP fluorogenic substrate. inhibition, % at 20 µM;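 active means compounds that cut the enzyme signal by at least half of the control window in the single-dose screen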;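 further: plate controls were DMSO wells with enzyme plus substrate for no effect and substrate without enzyme for full effect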
# Target sequence (P24666 whole entry, looked up): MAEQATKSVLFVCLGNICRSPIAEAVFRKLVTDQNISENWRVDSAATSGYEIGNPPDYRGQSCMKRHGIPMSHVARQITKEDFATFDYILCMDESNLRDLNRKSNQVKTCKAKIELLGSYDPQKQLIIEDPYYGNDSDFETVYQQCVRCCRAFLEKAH
#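 test system = LMPTP-A | amount = 0.625 nM LMPTP-A final | reagent = fluorogenic phosphatase substrate OMFP at 400 µM final | incubation = 50 min at room temperature | benchmarks = no-enzyme low control, uninhibited high control | medium = Bis-Tris pH 6.0, DTT, detergent | signal = fluorescence intensity of OMFP turnover product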
# SUMO1-SIM PPI – modulators of SUMO1 protein-protein interactions, primary screen, biochemical, uHTS | SUMO1 binding to a labelled peptide, TR-FRET, 1 h | inhibition, % at 20 µM | actives 0.33% (n = 360,000) | AID 602429, 2012; in the data active means inhibition above about 37%
# Target sequence (P63165 whole entry, looked up): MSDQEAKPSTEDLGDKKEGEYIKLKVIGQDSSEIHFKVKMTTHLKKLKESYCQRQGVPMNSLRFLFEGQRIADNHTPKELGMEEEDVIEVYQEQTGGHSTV
# STEP inh – STEP phosphatase inhibitors, primary screen, biochemical, fluorescence intensity, uHTS | inhibition, % at 20 µM | AID 588621, 2011 | actives 0.25% (n = 360,000) | Tyrosine-protein phosphatase non-receptor type 5 (Homo sapiens), P54829 | recombinant STEP, OMFP fluorogenic substrate;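 active means inhibition at 20 µM, scaled per plate between control wells, above about 37%, limit read from the data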;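 further: 0% = DMSO with enzyme and substrate and 100% = substrate only without enzyme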
#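 Measure: Control-normalized % inhibition with plate pattern correction | Test system: STEP phosphatase, cell-free reaction | Medium: pH 6.0 Bis-Tris with DTT and Tween 20 | Technique: Fluorescence, 480/540 nm | Times: Reaction 20 min, ambient temperature | Doses: Single compound dose of 20 µM, 1% DMSO final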
# Scp1 inh – Scp-1 phosphatase inhibitors, primary screen, biochemical, colorimetric, uHTS | Carboxy-terminal domain RNA polymerase II polypeptide A small phosphatase 1 (Homo … | Recombinant Scp1, phosphopeptide, malachite green phosphate absorbance | inhibition, % at 20 µM | actives 0.88% (n = 340,000) | AID 493091, 2011;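 active means inhibition above about 50% at 20 µM, limit read from the data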;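 further: plate controls were DMSO wells with enzyme for no effect and wells lacking enzyme for full effect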
# Target sequence (Q9GZU7 76-261 limits assumed): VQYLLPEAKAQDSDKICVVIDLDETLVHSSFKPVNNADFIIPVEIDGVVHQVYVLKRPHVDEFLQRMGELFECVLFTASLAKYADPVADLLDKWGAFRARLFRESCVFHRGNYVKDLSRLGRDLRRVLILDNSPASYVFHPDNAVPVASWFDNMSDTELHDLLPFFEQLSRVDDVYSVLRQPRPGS
#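 Material: truncated SCP-1 phosphatase (76-261aa) / Buffer or medium: 50 mM Tris acetate pH 5.5, 0.005% Tween-20, 10 mM MgCl2 / Compound dosing: one concentration, 20 µM, with 1.0% DMSO / Incubation: 45 min room-temperature reaction, 5 min colour, 30 min stabiliser / Detection: colorimetric free-phosphate detection, absorbance 630 nm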
# DNMT1 inh – human DNMT1 methyltransferase inhibitors, primary screen, biochemical, molecular beacon, fluorescence, HinP1I cleavage, uHTS; DNA (cytosine-5)-methyltransferase 1 (Homo sapiens), P26358; inhibition (reported as % activation of signal), % at 10 µM; actives 0.83% (n = 360,000)
# CSN deneddyl inh – inhibitors of CSN-mediated cullin deneddylation, primary screen, biochemical, fluorescence polarization, uHTS. inhibition, % at 12.5 µM. AID 651999, 2013. actives 0.38% (n = 360,000). COP9 signalosome complex subunit 5 (Homo sapiens), Q92905. Purified CSN, SCF-Nedd8-OG deneddylation;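 active means pattern-corrected inhibition above about 35%, with an unprinted fluorescence ratio check between 0.5 and 1.5, limit read from the data, passing the limit was not always enough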;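 further: 0% = enzyme with substrate and 100% = substrate without enzyme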
# Target sequence (Q92905 whole entry, looked up, one chain of several): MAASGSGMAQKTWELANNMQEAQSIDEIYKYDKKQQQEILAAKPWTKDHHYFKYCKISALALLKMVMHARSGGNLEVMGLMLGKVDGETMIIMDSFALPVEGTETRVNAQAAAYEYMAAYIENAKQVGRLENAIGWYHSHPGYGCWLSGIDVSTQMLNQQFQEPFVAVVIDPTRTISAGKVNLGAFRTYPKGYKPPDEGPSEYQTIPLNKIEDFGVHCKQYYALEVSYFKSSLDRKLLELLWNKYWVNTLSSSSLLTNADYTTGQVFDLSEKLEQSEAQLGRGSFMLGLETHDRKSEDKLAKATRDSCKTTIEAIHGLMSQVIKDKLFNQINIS
#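 Assay system: HEK293T-derived human Csn5 enzyme; quantity: 0.24 nM enzyme; medium: Tris/NaCl/DTT buffer, pH 7.5; also added: substrate SCFSkp2-Nedd8OG, 10 nM; doses: 12.5 µM compound; schedule: 90 min reaction at room temperature; signal: FP; read-out: % inhibition of substrate cleavage by Csn5; benchmarks: substrate-only high control, full reaction low control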
# Beacon interf DR – spectral interference with molecular beacon fluorescence, dose response, artefact control for DNMT1 inhibitor project, biochemical, fluorescent molecular beacon. spectral interference counter-screen. IC50, µM. AID 602382, 2012. shares compounds with DNMT1 inh. 200 tested, under 10 active; call rule not given here
# DNMT1 confirm – DNMT1 methyltransferase inhibitor retest, confirmation, biochemical, molecular beacon, fluorescence, single concentration | DNMT1 molecular beacon HinP1I cleavage | AID 602385, 2012 | shares compounds with DNMT1 inh | actives 8% (n = 2,300) | inhibition, % at 10 µM;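 active means average inhibition of at least 30% in the single-concentration confirmation test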
# Beacon interf – counter-screen for DNMT1 inhibitors: spectral interference; shares compounds with DNMT1 inh; DNMT1 molecular beacon spectral interference counterscreen, fluorescence 485/520; activation (fluorescence interference), % at 10 µM; actives 1% (n = 2,300); AID 602387;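 active means activation of at least 30% at 10 µM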;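 further: DNMT1 catalytic domain with a HinP1I cleavage step and a FAM/dabcyl DNA beacon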
# STEP inh conf – STEP phosphatase inhibitor hit confirmation, biochemical, fluorescence intensity, single concentration; actives 32% (n = 520); recombinant STEP, OMFP fluorogenic substrate; inhibition, % at 20 µM; shares compounds with STEP inh; AID 623866, 2012; call rule not given here;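 further: 0% = enzyme with substrate plus DMSO and 100% = substrate without enzyme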
# CSN5 deneddyl – Csn5 deneddylation inhibitors, confirmation, biochemical, fluorescence polarization, single concentration, SCF-Nedd8OG substrate; inhibition, % at 16.6 µM; AID 720654, 2013; actives 62% (n = 540); Csn5 deneddylation of SCF-Nedd8OG, 90 min; shares compounds with CSN deneddyl inh;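 further: 0% = DMSO with enzyme and 100% = no enzyme wells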
# MMP-2 counter – MMP-2 protease inhibition counter-screen, confirmation, counter-screen for CSN deneddylation inhibitor project, biochemical, fluorescence, single concentration; inhibition, % at 16.6 µM; shares compounds with CSN deneddyl inh; actives 33% (n = 540); AID 720655, 2013; recombinant MMP-2, FRET substrate fluorescence, 60 min;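 active means corrected plate-normalized z-score of 5 or more, or -5 or less, or inhibition of 15% or more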;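 further: plate controls were DMSO wells with enzyme for no effect and buffer wells lacking MMP-2 for full effect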
# Thrombin cntr – counter-screen for CSN deneddylation inhibitors: bovine thrombin inhibition. inhibition, % at 16.6 µM. bovine thrombin cleavage of Ub4-pepOG, fluorescence polarization. shares compounds with CSN deneddyl inh. actives 49% (n = 540). AID 720656;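 active means inhibition at or above a set limit, with a fluorescence interference ratio between 0.5 and a set maximum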
# Numbers without * were called inactive. Sampled rows, rich in hits. Any-hit rate of the full collection: about 2%. Unless noted, no stated cut-off is given here; in the data, active means inhibition above about 50%; inactive means the rest.
SMILES,LMPTP block,SUMO1-SIM PPI,STEP inh,Scp1 inh,DNMT1 inh,CSN deneddyl inh,others
Cc1cnc(NC(=O)C(C)N2CCN(C)CC2)s1 (stereo not drawn),-2.1,-5.7,-1.9,-10.6,-2.5,6.1,
Cc1nc(-c2ccccc2)sc1-c1n[nH]c(=S)n1C,-1.0,0.7,1.3,2.9,3.6,0.8,
CCN(CC)S(=O)(=O)c1ccc(Cl)c(C(=O)OC2CC(C)OC2=O)c1 (stereo not drawn),1.0,0.1,3.0,-2.0,4.0,1.4,
Cc1cc2nnc(SCC(=O)NCC3CCCO3)n2c2ccccc12 (stereo not drawn),-0.9,0.7,-1.4,-4.4,0.3,5.6,
COc1cc(C)c(NC(=O)C(=S)NCCc2ccccc2)cc1C,1.5,0.8,47.4*,-3.9,3.2,-0.8,STEP inh conf=5.7
O=c1[nH]c(SCc2ccccc2[N+](=O)[O-])nc2nc[nH]c12,-1.8,-2.5,-0.2,-1.8,0.9,-1.1,
COc1ccc(-c2[nH]ncc2CN2CCC(OCc3cccnc3)CC2)c(F)c1,2.1,-2.4,0.1,-2.5,2.2,-0.1,
O=C(NCCc1nnc2ccc(N3CCCCCC3)nn12)c1ccccc1F,0.0,3.1,-1.9,-4.8,2.5,2.5,
O=C1CC(=O)N(Cc2ccco2)C(=O)N1,51.3*,25.3,95.0*,65.9*,108.8*,66.0*,Beacon interf DR=>99;DNMT1 confirm=105.2*;Beacon interf=-4.9;CSN5 deneddyl=37.8;MMP-2 counter=24.9*;Thrombin cntr=44.0*
CC(C)(C)OC(=O)C[C@H]1C/C=C\C[C@@H](CC(=O)N(CCO)Cc2ccccc2)C(=O)N[C@H](Cc2ccccc2)COC1=O,0.9,0.7,7.3,-2.3,2.9,-3.9,
CCOC(=O)C(=N/O)/C(C)=N/NC(=O)C(=O)Nc1cc(Cl)ccc1Cl,0.5,3.0,50.7*,-6.9,-6.2,3.5,STEP inh conf=8.1
COc1ccccc1CNS(=O)(=O)c1cc2c3c(c1)C(C)C(=O)N3CCC2 (stereo not drawn),-1.0,1.5,1.9,-6.9,-0.6,-1.8,
O=C(O)C(c1ccccc1)N1C(=O)/C(=C\c2ccc(-c3ccccc3Cl)o2)SC1=S (stereo not drawn),76.9*,91.9*,44.8*,35.2,98.3*,91.8*,Beacon interf DR=34.4*;DNMT1 confirm=69.4*;Beacon interf=0.3;CSN5 deneddyl=-58.0;MMP-2 counter=5.2;Thrombin cntr=93.5*
O=C(Nc1ccccc1-c1nc2ccccc2s1)C1=COCCO1,51.4*,-1.7,57.8*,25.8,13.3,2.9,STEP inh conf=15.9
O=C(Oc1ccc(/C=N/NC(=O)c2ccccn2)cc1)c1ccc(Br)cc1,55.0*,-0.5,54.8*,-6.0,26.3,-3.5,STEP inh conf=1.1
COCCN(C(=S)Nc1ccc(OC)c(Cl)c1)C1CCN(C(C)C)CC1,-1.6,3.6,70.6*,-1.0,-0.3,-6.0,STEP inh conf=20.3
CCC(=O)Nc1c(C#N)c2nc3ccccc3nc2n1-c1ccccc1C,0.2,-16.7,2.3,-5.0,-19.6,-0.5,
COc1ccccc1CNC(=O)C1CCCN(S(=O)(=O)c2ccc3c(c2)C(C)(C)C(=O)N3C)C1 (stereo not drawn),-0.9,0.8,-3.0,-7.4,-0.6,6.7,
O=C(NCC1CC1)C1(S(=O)(=O)c2ccccc2)CC=CC1,-2.1,10.2,1.3,-5.8,5.0,2.7,
N=C1/C(=C\c2ccc(SCc3ccco3)o2)C(=O)N=C2SC=NN12,30.3,43.0*,8.5,31.6,106.1*,105.1*,DNMT1 confirm=4.2;Beacon interf=4.6;CSN5 deneddyl=59.7*;MMP-2 counter=3.2;Thrombin cntr=25.6*
NC1=NC(=O)/C(=C\c2ccco2)S1,2.8,27.7,4.8,62.7*,73.7*,35.5*,DNMT1 confirm=8.0;Beacon interf=-1.1;CSN5 deneddyl=70.2*;MMP-2 counter=17.3*;Thrombin cntr=-6.5
COc1ccc(-c2csc3nc(-c4cccnc4)nc(N4CCC(C(N)=O)CC4)c23)cc1OC,0.7,-8.6,49.8*,0.5,-19.5,-10.5,STEP inh conf=28.9
N=c1c(C(=O)NC2CCCCC2)cc2c(=O)n3ccccc3nc2n1CCc1ccccc1,1.5,-7.2,1.1,-2.0,-1.3,4.3,
CCOC(=O)N1CCC(NC(=O)C2CCCN(S(=O)(=O)c3ccc4c(c3)oc(=O)n4C)C2)CC1 (stereo not drawn),-0.5,3.2,0.8,-6.6,12.4,0.2,
COc1ccc(-c2sc3cc4c(cc3c2C#CC2(O)CCCCC2)OCO4)cc1,3.2,0.6,-2.3,-0.2,-20.8,-3.5,
Cc1cc(C)c2nc(N3C(=O)C(O)=C(C(=O)c4ccco4)C3c3ccco3)sc2c1 (stereo not drawn),22.6,16.6,24.2,51.6*,57.8*,35.0*,DNMT1 confirm=14.8;Beacon interf=-0.7;MMP-2 counter=9.6;Thrombin cntr=-6.4
COc1ccc(S(=O)(=O)N(CC(=O)Nc2ccc3c(c2)OCO3)c2ccccc2OC)cc1,2.6,-1.8,-4.2,-15.4,-6.4,-5.4,
O=C1CC(N2CCN(c3ccccc3)CC2)C(=O)N1c1cccc(Cl)c1 (stereo not drawn),-1.2,5.4,-3.3,-10.3,70.7*,-4.4,DNMT1 confirm=1.4;Beacon interf=77.4*

# Source: PubChem BioAssay
